Measurements reported in ChEMBL document CHEMBL1145477, “Activity of T-1106 in a hamster model of yellow Fever virus infection” (Antimicrob Agents Chemother, 2007).
The source made the active and inactive calls. The calls are words filed in the database; no cut-off is given here.

Assays:
[1] = tested on: Yellow fever virus; assay: Antiviral activity against YFV Jimenez infected in Syrian golden hamster liver treated 4 hrs before viral challenge assessed as survival at 100 mg/kg/day, ip bid for 8 days; type: functional, organism-based
[2] = tested on: Yellow fever virus; assay: Antiviral activity against YFV Jimenez infected in Syrian golden hamster liver assessed as survival at 100 mg/kg/day, ip bid for 8 days administered after 2 days post-infection; type: functional, organism-based
[3] = tested on: Yellow fever virus; assay: Antiviral activity against YFV Jimenez infected in Syrian golden hamster liver assessed as survival at 100 mg/kg/day, ip bid for 8 days administered after 3 days post-infection; type: functional, organism-based
[4] = tested on: Syrian golden hamster; assay: Toxicity in YFV infected Syrian golden hamster assessed as assessed as weight change at 32 mg/kg/day, ip bid for 7 days; type: organism-based, Mesocricetus auratus; parameters: route intraperitoneal; conditions: in vivo, 168 h
How it was run: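 Female Syrian golden hamsters (~100 g), toxicity-control groups of three, sham-infected. Drug suspended in saline or 0.4% carboxymethyl cellulose, given i.p. b.i.d. 12 h apart from −4 h through 7 days. Mortality checked daily; weight taken at 0, 3 and 6 dpi, with change taken as 3-to-6 dpi difference.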

[5] = tested on: Yellow fever virus; assay: Antiviral activity against YFV Jimenez infected in Syrian golden hamster liver assessed as mean day to death at 100 mg/kg/day, ip bid for 8 days administered after 2 days post-infection; type: functional; conditions: route intraperitoneal
[6] = tested on: Yellow fever virus; assay: Antiviral activity against YFV Jimenez infected in Syrian golden hamster liver assessed as weight change at 100 mg/kg/day, ip bid for 8 days administered after 2 days post-infection; type: functional; conditions: route intraperitoneal
[7] = tested on: Yellow fever virus; assay: Antiviral activity against YFV Jimenez infected in Syrian golden hamster assessed as weight change at 10 mg/kg, ip bid for 7 days; type: functional; conditions: route intraperitoneal
[8] = tested on: Yellow fever virus; assay: Antiviral activity against YFV Jimenez infected in Syrian golden hamster liver assessed as alanine aminotransferase at 100 mg/kg/day, ip bid for 8 days administered after 5 day post-infection; type: functional; conditions: route intraperitoneal
How it was run: (§1)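 YFV (Jimenez)-infected female hamsters were treated b.i.d. i.p. or p.o. Serum was drawn by ocular sinus at 6 dpi. ALT was read with a colorimetric kit adapted to microplates: substrate plus serum for 30 min at 37°C, then colour reagent and developer, absorbance at 505 nm. Values are IU/liter against saline controls.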

[9] = tested on: Yellow fever virus; assay: Antiviral activity against YFV Jimenez infected in Syrian golden hamster assessed as mean day to death after 21 days post-infection at 100 mg/kg, ip bid for 7 days; type: functional; conditions: route intraperitoneal
[10] = Toxicity in MDBK cells; type: cell-based, Bos taurus; conditions: cattle
[11] = tested on: Yellow fever virus; assay: Antiviral activity against YFV Jimenez infected in Syrian golden hamster assessed as mean day to death after 21 days post-infection at 32 mg/kg, po bid for 7 days; type: functional
[12] = tested on: Yellow fever virus; assay: Antiviral activity against YFV Jimenez infected in Syrian golden hamster liver assessed as alanine aminotransferase at 100 mg/kg/day, ip bid for 8 days administered after 3 days post-infection; type: functional; conditions: route intraperitoneal; how it was run: as §1
[13] = tested on: Yellow fever virus; assay: Antiviral activity against YFV Jimenez infected in Syrian golden hamster assessed as serum alanine aminotransferase at 32 mg/kg, ip bid for 7 days; type: functional; conditions: route intraperitoneal; how it was run: as §1
[14] = tested on: Yellow fever virus; assay: Antiviral activity against YFV Jimenez infected in Syrian golden hamster liver administered 4 hrs before viral challenge twice daily for 4 days post-infection by infectious cell culture assay; type: functional, organism-based
How it was run: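 Liver was collected at necropsy 4 dpi from 5 hamsters per group, after b.i.d. dosing that began 4 h before i.p. Jimenez YFV challenge. Homogenates were diluted serially from 10−1 to 10−8 onto semiconfluent Vero cells in four replicate columns. CPE was scored microscopically after 6 days, and titer was extrapolated from dilution and tissue weight.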

[15] = tested on: Yellow fever virus; assay: Antiviral activity against YFV infected in african green monkey CV1 cells assessed as reduction in cytopathic effect after 6 days; type: functional, organism-based; conditions: CV-1, 144 h
How it was run: (§2)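 Jimenez hamster-adapted YFV at 10 CCID50/well on Vero or CV-1 monolayers; seven drug concentrations added 5–10 min before virus; 37°C for 6 days. CPE scored microscopically, then neutral red uptake (0.34% dye, 2 h, eluted and quantified). EC50 derived; CC50 from uninfected drug-treated cells; SI = CC50/EC50.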

[16] = tested on: Yellow fever virus; assay: Antiviral activity against YFV infected in african green monkey Vero cells assessed as reduction in cytopathic effect after 6 days; type: functional, organism-based; conditions: 144 h; how it was run: as §2
[17] = tested on: Yellow fever virus; assay: Antiviral activity against YFV Jimenez infected in Syrian golden hamster liver assessed as alanine aminotransferase at 100 mg/kg/day, ip bid for 8 days administered after 2 days post-infection; type: functional; conditions: route intraperitoneal; how it was run: as §1
[18] = tested on: Yellow fever virus; assay: Antiviral activity against YFV Jimenez infected in Syrian golden hamster assessed as weight change at 100 mg/kg, ip bid for 7 days; type: functional; conditions: route intraperitoneal
[19] = tested on: Yellow fever virus; assay: Antiviral activity against YFV Jimenez infected in Syrian golden hamster assessed as survival of animal at 100 mg/kg, po for 7 days; type: functional, organism-based; parameters: dose 100 mg/kg
[20] = tested on: Yellow fever virus; assay: Antiviral activity against YFV Jimenez infected in Syrian golden hamster assessed as serum alanine aminotransferase at 32 mg/kg, po bid for 7 days; type: functional; how it was run: as §1
[21] = tested on: Yellow fever virus; assay: Antiviral activity against YFV Jimenez infected in Syrian golden hamster assessed as survival of animal at 32 mg/kg, ip bid for 7 days; type: functional, organism-based; parameters: dose 32 mg/kg
[22] = tested on: Yellow fever virus; assay: Antiviral activity against YFV Jimenez infected in Syrian golden hamster assessed as weight change at 32 mg/kg, po bid for 7 days; type: functional
[23] = tested on: Yellow fever virus; assay: Antiviral activity against YFV Jimenez infected in Syrian golden hamster liver assessed as weight change at 100 mg/kg/day, ip bid for 8 days administered after 1 day post-infection; type: functional; conditions: route intraperitoneal
[24] = tested on: Yellow fever virus; assay: Antiviral activity against YFV Jimenez infected in Syrian golden hamster liver assessed as mean day to death at 100 mg/kg/day, ip bid for 8 days administered after 3 days post-infection; type: functional; conditions: route intraperitoneal
[25] = tested on: Yellow fever virus; assay: Antiviral activity against YFV Jimenez infected in Syrian golden hamster liver assessed as weight change at 100 mg/kg/day, ip bid for 8 days administered after 3 days post-infection; type: functional; conditions: route intraperitoneal
[26] = Selectivity index, ratio of CC50 for african green monkey Vero cells to EC50 for YFV infected in Vero cells; type: functional; how it was run: as §2

## NC(=O)c1nccn([C@@H]2O[C@H](CO)[C@@H](O)[C@H]2O)c1=O
[1]
  Activity: Active
[2]
  Activity: Active
[3]
  Activity: Active
[4]
  Activity: 8.3 g
[5]
  Activity: >21 days
[6]
  Activity: 6.3 g
[7]
  Activity: -1.8 g
[8]
  Activity: 205 IU/L
[9]
  Activity: >21 days
[10]
  CC50: 2900 µM
[11]
  Activity: >21 days
[12]
  Activity: 79 IU/L
[13]
  Activity: 65 IU/L
[14]
  Activity: Active
[15]
  EC50: > 100 µg/mL
[16]
  EC50: > 100 µg/mL
[17]
  Activity: 57 IU/L
[18]
  Activity: 7.1 g
[19]
  Activity: Active
[20]
  Activity: 61 IU/L
[21]
  Activity: Active
[22]
  Activity: 4.4 g
[23]
  Activity: 6.1 g
[24]
  Activity: >21 days
[25]
  Activity: 2.9 g
[26]
  Ratio CC50/EC50: 1
